pIC50: −log10 of the molar value.
Columns and labels:
[1] = Antiinflammatory activity in human neutrophils assessed as inhibition of FMLP/cytochalasin B-induced superoxide anion generation by measuring superoxide dismutase-inhibitable reduction of ferricytochrome c preincubated for 5 mins followed by FMLP/cytochalasin B-induction by spectrophotometric analysis; type: functional, cell-based; conditions: Neutrophil
Summary of the method: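 Neutrophils isolated from healthy donor venous blood (20−30 years old) by dextran sedimentation, Ficoll Hypaque centrifugation and hypotonic erythrocyte lysis, kept at 4 °C in Ca2+-free HBSS pH 7.4. Cells (6 × 10^5 cells/mL) with 0.5 mg/mL ferricytochrome c and 1 mM Ca2+, 37 °C 2 min; compound or 0.1% DMSO 5 min; CB 1 μg/mL 3 min; FMLP 100 nM. A550 followed continuously, ±SOD 100 U/mL; IC50, mean ± SEM, n = 3 or 4.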

[2] = Antiinflammatory activity in human neutrophils assessed as inhibition of fMLP/CB-induced elastase release using MeO-Suc-Ala-Ala-Pro-Val-p-nitroanilide as elastase substrate preincubated for 5 mins followed by fMLP/CB-induction; type: functional, cell-based; conditions: Neutrophil
Summary of the method: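 Donor neutrophils (dextran/Ficoll/hypotonic lysis, held at 4 °C in Ca2+-free HBSS pH 7.4) at 6 × 10^5 cells/mL, equilibrated with 100 μM MeO-Suc-Ala-Ala-Pro-Val-p-nitroanilide at 37 °C for 2 min. Compound or 0.1% DMSO vehicle added for 5 min, then activated with FMLP 100 nM plus CB 0.5 μg/mL. A405 read continuously. IC50 given as mean ± SEM, n = 3 or 4.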

| pIC50 [1] | pIC50 [2] | SMILES |
| --- | --- | --- |
| 5.96 | 5.74 | COc1c(Cc2ccc(O)cc2)c(O)c(Cc2ccc(O)cc2)c2c1-c1ccc(O)cc1CC2 |
| 6.15 | 6.15 | COc1cc(O)c(Cc2ccc(O)cc2)c(CCc2cccc(O)c2)c1Cc1ccc(O)cc1 |
| 5.77 | 5.55 | COc1cc(O)cc(CCc2cccc(O)c2)c1Cc1ccc(O)cc1 |
| 5.74 | 5.85 | COc1cc(O)c(-c2c(O)cc3c(c2OC)-c2ccc(O)cc2CC3)c2c1-c1ccc(O)cc1CC2 |
| 5.19 | < 5.00 | COc1cc(O)cc(CCc2ccccc2)c1 |
| < 5.00 | < 5.00 | CC(C)C[C@@](O)(CC(=O)OCc1ccc(O[C@@H]2O[C@H](CO)[C@@H](O)[C@H](O)[C@H]2O)cc1)C(=O)OCc1ccc(O[C@@H]2O[C@H](CO)[C@@H](O)[C@H](O)[C@H]2O)cc1 |
| 6.40 | 6.22 | COc1cc(O)cc(CCc2cccc(O)c2)c1-c1c(OC)cc(O)c2c1CCc1cc(O)ccc1-2 |
| 5.38 | 5.92 | COc1cc(O)cc2c1-c1cc(-c3c(O)cc(OC)c4c3ccc3cc(O)ccc34)c(O)cc1CC2 |
| 5.31 | < 5.00 | COc1cc(CCc2cccc(O)c2)cc(O)c1-c1c(O)cc(OC)c2c1CCc1cc(O)ccc1-2 |
| 5.70 | 5.68 | COc1cc2c(ccc3cc(O)c(OC)c(OC)c32)cc1O |
| 6.70 | 5.70 | COc1cc(O)c(Cc2ccc(O)cc2)c2c1-c1ccc(O)cc1CC2 |
| < 5.00 | < 5.00 | CCOCc1ccc(O)cc1 |
| 5.82 | 6.30 | COc1cc(O)cc2c1-c1cc(-c3c(O)cc(OC)c4c3CCc3cc(O)ccc3-4)c(O)cc1CC2 |
| 5.60 | < 5.00 | COc1c(O)c(-c2c(O)c(OC)c(OC)c3c2CCc2cc(O)ccc2-3)c2c(c1OC)-c1ccc(O)cc1CC2 |
| 6.70 | 5.24 | COc1cc2c(cc1O)CCc1cc(O)c(OC)c(OC)c1-2 |
| 5.20 | 5.38 | COc1cccc(CCc2c(Cc3ccc(O)cc3)c(O)cc(OC)c2Cc2ccc(O)cc2)c1 |
| 5.72 | 5.77 | COc1cc2c(ccc3c(-c4c(O)cc(OC)c5c4ccc4cc(O)ccc45)c(O)cc(OC)c32)cc1O |
| 5.66 | 6.05 | COc1cc(CCc2cccc(O)c2)cc(O)c1Cc1ccc(O)cc1 |

| pIC50 [1] | pIC50 [2] | SMILES |
| --- | --- | --- |
| 5.62 | 6.15 | COc1cc2c(cc1O)CCc1c(-c3c(O)cc(OC)c4c3CCc3cc(O)ccc3-4)c(O)cc(OC)c1-2 |
| 5.55 | 5.80 | COc1cc2ccc3c(-c4c(O)cc(OC)c5c4ccc4cc(O)c(OC)cc45)c(O)cc(OC)c3c2cc1O |
| 5.44 | 5.66 | COc1cc(O)c(Cc2ccc(O)cc2)c(CCc2cccc(O)c2)c1 |
| 5.96 | 5.96 | COc1cc(CCc2cccc(O)c2)c(Cc2ccc(O)cc2)c(O)c1Cc1ccc(O)cc1 |
| 6.70 | 6.40 | COc1cc(O)c(-c2c(O)c(Cc3ccc(O)cc3)c3c(c2OC)-c2ccc(O)cc2CC3)c2c1-c1ccc(O)cc1CC2 |
| 6.70 | 5.70 | COc1c(Cc2ccc(O)cc2)c(O)cc2c1-c1ccc(O)cc1CC2 |
| 5.80 | 5.72 | COc1c(O)c(Cc2ccc(O)cc2)c2ccc3cc(O)ccc3c2c1OC |
| 5.82 | 6.52 | COc1cc2c(ccc3c(-c4c(O)cc(OC)c5c4ccc4cc(O)c(OC)cc45)c(O)cc(OC)c32)cc1O |
| < 5.00 | < 5.00 | CC[C@@H](CC[C@@H](C)[C@H]1CC[C@H]2[C@@H]3CC=C4C[C@@H](O[C@@H]5O[C@H](CO)[C@@H](O)[C@H](O)[C@H]5O)CC[C@]4(C)[C@H]3CC[C@]12C)C(C)C |
| 5.19 | < 5.00 | COc1cccc(CCc2cc(O)cc(OC)c2)c1 |
| 6.40 | < 5.00 | COc1cc(O)cc2c1-c1ccc(O)cc1CC2 |
| < 5.00 | < 5.00 | COC1=CC(=O)C2=C(CCc3cc(O)ccc32)C1=O |
| 6.05 | 5.33 | COc1cc(O)cc(CCc2cccc(O)c2)c1 [BATATASIN III] |
| 6.52 | 5.70 | COc1c(O)cc2c(c1OC)-c1ccc(O)cc1CC2 [ERIANTHRIDIN] |
| 5.68 | 5.49 | COc1cc(O)cc(CCc2ccc(O)c(OC)c2)c1 [GIGANTOL] |
| 7.00 | 6.52 | CC[C@H](Nc1ncnc2[nH]cnc12)c1nc2cccc(F)c2c(=O)n1-c1ccccc1 [IDELALISIB] |
| 5.77 | < 5.00 | COc1c(O)cc2ccc3cc(O)ccc3c2c1OC [NUDOL] |

| SMILES | pIC50 [1] | pIC50 [2] |
| --- | --- | --- |
| COc1cc2ccc3cc(O)ccc3c2c(OC)c1O | 5.59 | 5.31 |
| COc1cc(O)c(Cc2ccc(O)cc2)c2ccc3cc(O)ccc3c12 | 6.30 | 6.05 |
| COc1c(O)cc2ccc3c(Cc4ccc(O)cc4)c(O)ccc3c2c1OC | 5.85 | 5.89 |
| O=Cc1ccc(O)cc1 [4-HYDROXYBENZALDEHYDE] | < 5.00 | 5.48 |
| COc1cc(O)c(-c2c(O)cc(OC)c3c2ccc2cc(O)ccc23)c2ccc3cc(O)ccc3c12 [CIRRHOPETALANTHIN] | 5.85 | 6.22 |
| COc1cc(O)c(-c2c(O)cc(OC)c3c2ccc2cc(O)ccc23)c2c1-c1ccc(O)cc1CC2 [CIRRHOPETALANTHRIN] | 6.05 | 6.22 |

Source: ChEMBL document CHEMBL3865837, “Chemical Constituents of the Rhizomes of Bletilla formosana and Their Potential Anti-inflammatory Activity” (J Nat Prod, 2016)
